Measured values published in ChEMBL document CHEMBL5036319, “Discovery of Novel Benzothiazepinones as Irreversible Covalent Glycogen Synthase Kinase 3β Inhibitors for the Treatment of Acute Promyelocytic Leukemia” (J Med Chem, 2021).

Experiments:
NB-4 = experiment: Cytotoxicity against human NB-4 cells assessed as reduction in cell viability measured after 24 hrs by CCK-8 assay; assay type: functional, cell-based; details: NB-4, 24 h
Summary of the method: (§1)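 Cells were grown in RPMI-1640 or high-glucose DMEM with 10% FBS at 37 °C, 5% CO2, and seeded at 3 × 10^4 cells/well. Exposure was 24 h across serial concentrations (0−1000 μM in the screen). […] Three independent experiments, mean ± SEM.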

HL-60 = experiment: Cytotoxicity against human HL-60 cells assessed as reduction in cell viability measured after 24 hrs by CCK-8 assay; assay type: functional, cell-based; details: HL-60, 24 h; summary of the method: as §1
[1] = Induction in caspase-mediated apoptosis in human NB-4 cells assessed as early apoptotic cells at 12.5 uM incubated for 24 hrs by Annexin V-FITC/propidium iodide staining based flow cytometry analysis (reference value: 2.02%); assay type: functional
[2] = Induction in caspase-mediated apoptosis in human NB-4 cells assessed as late apoptotic cells at 12.5 uM incubated for 24 hrs by Annexin V-FITC/propidium iodide staining based flow cytometry analysis (reference value: 1.06%); assay type: functional
[3] = Induction in caspase-mediated apoptosis in human NB-4 cells assessed as late apoptotic cells at 25 uM incubated for 24 hrs by Annexin V-FITC/propidium iodide staining based flow cytometry analysis (reference value: 1.06%); assay type: functional
[4] = Induction in caspase-mediated apoptosis in human NB-4 cells assessed as necrotic cells at 25 uM incubated for 24 hrs by Annexin V-FITC/Propidium iodide staining based flow cytometry analysis (reference value: 0.352%); assay type: functional
[5] = Induction in caspase-mediated apoptosis in human NB-4 cells assessed as early apoptotic cells at 50 uM incubated for 24 hrs by Annexin V-FITC/propidium iodide staining based flow cytometry analysis (reference value: 2.02%); assay type: functional
[6] = Induction in caspase-mediated apoptosis in human NB-4 cells assessed as viable cells at 25 uM incubated for 24 hrs in presence of Z-VAD-FMK by Annexin V-FITC/propidium iodide staining based flow cytometry analysis (reference value: 96.8%); assay type: functional; details: read-out: Activity
[7] = Induction in caspase-mediated apoptosis in human NB-4 cells assessed as late apoptotic cells at 50 uM incubated for 24 hrs in presence of Z-VAD-FMK by Annexin V-FITC/propidium iodide staining based flow cytometry analysis (reference value: 1.15%); assay type: functional
[8] = Induction in caspase-mediated apoptosis in human NB-4 cells assessed as necrotic cells at 50 uM incubated for 24 hrs in presence of Z-VAD-FMK by Annexin V-FITC/propidium iodide staining based flow cytometry analysis (reference value: 0.167%); assay type: functional
[9] = Induction in caspase-mediated apoptosis in human NB-4 cells assessed as early apoptotic cells at 100 uM incubated for 24 hrs in presence of Z-VAD-FMK by Annexin V-FITC/propidium iodide staining based flow cytometry analysis (reference value: 1.84%); assay type: functional
[10] = Induction in caspase-mediated apoptosis in human NB4-DR1 cells assessed as viable cells at 12.5 uM incubated for 24 hrs by Annexin V-FITC/propidium iodide staining based flow cytometry analysis (reference value: 96.9%); assay type: functional; details: read-out: Activity
[11] = Induction in caspase-mediated apoptosis in human NB4-DR1 cells assessed as viable cells at 50 uM incubated for 24 hrs by Annexin V-FITC/propidium iodide staining based flow cytometry analysis (reference value: 96.9%); assay type: functional; details: read-out: Activity
[12] = Induction in caspase-mediated apoptosis in human NB4-DR1 cells assessed as late apoptotic cells at 50 uM incubated for 24 hrs by Annexin V-FITC/propidium iodide staining based flow cytometry analysis (reference value: 1.47%); assay type: functional
[13] = Induction in caspase-mediated apoptosis in human NB4-DR1 cells assessed as necrotic cells at 50 uM incubated for 24 hrs by Annexin V-FITC/propidium iodide staining based flow cytometry analysis (reference value: 0.19%); assay type: functional
[14] = Induction in caspase-mediated apoptosis in human NB4-DR1 cells assessed as viable cells at 100 uM incubated for 24 hrs by Annexin V-FITC/propidium iodide staining based flow cytometry analysis (reference value: 96.9%); assay type: functional; details: read-out: Activity
[15] = Induction in caspase-mediated apoptosis in human NB4-DR1 cells assessed as viable cells at 12.5 uM incubated for 24 hrs in presence of Z-VAD-FMK by Annexin V-FITC/propidium iodide staining based flow cytometry analysis (reference value: 96.4%); assay type: functional; details: read-out: Activity
[16] = Induction in caspase-mediated apoptosis in human NB4-DR1 cells assessed as late apoptotic cells at 12.5 uM incubated for 24 hrs in presence of Z-VAD-FMK by Annexin V-FITC/propidium iodide staining based flow cytometry analysis (reference value: 2.54%); assay type: functional
[17] = Induction in caspase-mediated apoptosis in human NB4-DR1 cells assessed as necrotic cells at 12.5 uM incubated for 24 hrs in presence of Z-VAD-FMK by Annexin V-FITC/propidium iodide staining based flow cytometry analysis (reference value: 0.223%); assay type: functional
[18] = Induction in caspase-mediated apoptosis in human NB4-DR1 cells assessed as early apoptosis cells at 25 uM incubated for 24 hrs in presence of Z-VAD-FMK by Annexin V-FITC/propidium iodide staining based flow cytometry analysis (reference value: 0.875%); assay type: functional
[19] = Induction in caspase-mediated apoptosis in human NB4-DR1 cells assessed as viable cells at 50 uM incubated for 24 hrs in presence of Z-VAD-FMK by Annexin V-FITC/propidium iodide staining based flow cytometry analysis (reference value: 96.4%); assay type: functional; details: read-out: Activity
[20] = Induction in caspase-mediated apoptosis in human NB4-DR1 cells assessed as late apoptotic cells at 50 uM incubated for 24 hrs in presence of Z-VAD-FMK by Annexin V-FITC/propidium iodide staining based flow cytometry analysis (reference value: 2.54%); assay type: functional
[21] = Induction in caspase-mediated apoptosis in human NB4-DR1 cells assessed as necrotic cells at 50 uM incubated for 24 hrs in presence of Z-VAD-FMK by Annexin V-FITC/propidium iodide staining based flow cytometry analysis (reference value: 0.223%); assay type: functional
[22] = Induction in caspase-mediated apoptosis in human NB4-DR1 cells assessed as viable cells at 100 uM incubated for 24 hrs in presence of Z-VAD-FMK by Annexin V-FITC/propidium iodide staining based flow cytometry analysis (reference value: 96.4%); assay type: functional; details: read-out: Activity
[23] = Tmax in ICR mouse at 15 mg/kg, ip administered as single dose measured upto 8 hrs by LC-MS/MS analysis; assay type: ADME, organism-based; details: in vivo
Summary of the method: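 Male ICR mice (30 g) received a single 15 mg/kg i.p. bolus in corn oil. Orbital blood went into K3EDTA tubes at 0.08–8 h, three animals per time point (composite profile). Plasma was protein-precipitated with acetonitrile and analysed by LC–MS/MS; non-compartmental analysis.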

[24] = Toxicity in BALB/c mouse xenografted with human NB-4 cells assessed as body weight loss at 15 mg/kg/day, ip administered for 2 weeks; assay type: organism-based; details: in vivo, 336 h
Summary of the method: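 Female Balb/c nude mice (4 weeks old) injected subcutaneously in the right flank with 2 × 10^6 NB4 cells. At about 0.5 cm tumour diameter, mice were randomised (n = 5). Dosing was 15 mg/kg/d i.p. in corn oil, or corn-oil vehicle, daily for 2 weeks, with body weight recorded throughout; mean ± SEM.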

C=CC(=O)N1C(=O)CC(c2ccc(F)cc2)Sc2ccccc21 (stereo unspecified)
IC50 (NB-4): 19.6 µM
IC50 (HL-60): 86.3 µM
Activity [1]: 8.87%
Activity [2]: 8.04%
Activity [3]: 45.6%
Activity [4]: 11.6%
Activity [5]: 7.23%
viability at 25 µM [6]: 80%
Activity [7]: 11.7%
Activity [8]: 1.52%
Activity [9]: 5.35%
viability at 12.5 µM [10]: 92.2%
viability at 50 µM [11]: 79.7%
Activity [12]: 16.1%
Activity [13]: 2.29%
viability at 100 µM [14]: 42.7%
viability at 12.5 µM [15]: 96.1%
Activity [16]: 2.74%
Activity [17]: 0.332%
Activity [18]: 1.04%
viability at 50 µM [19]: 91.3%
Activity [20]: 7.04%
Activity [21]: 0.584%
viability at 100 µM [22]: 82.2%
Tmax [23]: 1 h
Activity [24]: Toxic
